Sampled rows, rich in hits. Any-hit rate of the full collection: about 1.8%.
EBNA-1 inh = EBNA-1 DNA-binding inhibitors, primary screen, biochemical, fluorescence polarization | inhibition, % at 14.8 µM | 300,000 tested, 0.34% active | AID 1950, 2009; in the data active means inhibition above about 28%
Apaf-1 inh = inhibitors of human Apaf-1 apoptosome, primary screen, biochemical, DEVD-Rh110 fluorescence, uHTS; Apoptotic protease-activating factor 1 (Homo sapiens), O14727; reconstituted apoptosome caspase-3 activity; 330,000 tested, 0.71% active; inhibition, % at 20 µM; active means inhibition of at least 40% at 20 µM;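 further: plate controls were DMSO wells for no effect and DEVD-CHO caspase inhibitor wells for full effect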
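Material: reconstituted apoptosome with Apaf-1, cytochrome c, caspase-9, procaspase-3, dATP; medium: pH 7.5 Hepes buffer with CHAPS, BSA, DTT; also added: cytochrome c and DEVD-Rh110 substrate; timing: 30 min plus 50 min, RT; signal: Rh110 fluorescence intensity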
proCasp7 act = procaspase-7 activators, primary screen, counter-screen for procaspase-3 activator project, biochemical, absorbance, HTS, human; recombinant procaspase-7, Ac-DEVD-pNA absorbance 405 nm; D23A/D198A/D206A triple mutant, cannot self-cleave; scale: DMSO 0, 5 µM enzyme 100; 330,000 tested, 0.093% active; activation, % at 8.5 µM; Caspase-7 (Homo sapiens), P55210;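 active means percent activation above the screen-wide mean plus 3 SD, cut at about 25% in these data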
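Detection: p-Nitroaniline absorbance at 405 nm, read at 0 and 120 min; system: Uncleavable procaspase-7 mutant enzyme; evaluation: % activation from two-timepoint absorbance difference, scaled to controls; times: 1 h enzyme–compound preincubation and 2 h substrate reaction, both 25 °C; buffer or medium: Zinc-free HEPES pH 7.4 with 300 mM NaCl, 0.01% Triton X-100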
ZTA DNA inh = ZTA (EBV) inhibition in EBNA-1 counter-screen; P03206; ZTA-DNA binding, fluorescence polarization; inhibition, % at 11 µM; 320,000 tested, 0.15% active; in the data active means inhibition above about 33%
GSTO1 counter = inhibitors of recombinant GSTO1, primary screen, counter-screen for RBBP9 inhibitor project, biochemical, fluorescence polarization. 300,000 tested, 1.1% active. AID 1974, 2009. inhibition, % at 5.96 µM. activity-based probe fluorescence polarization. Glutathione S-transferase omega-1 (Homo sapiens), P78417;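 active means inhibition above the campaign mean inhibition plus 3 SD, cut at about 35% in these data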;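 further: 0% = GSTO1-1 with DMSO and 100% = wells lacking GSTO1-1 enzyme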
procasp3 activ = activators of human procaspase-3 D3A mutant, primary screen, biochemical, absorbance, PC-3 D3A mutant, single concentration. Caspase-3 (Homo sapiens), P42574. recombinant procaspase-3 D3A, Ac-DEVD-pNA absorbance 405 nm. activation, % at 8.5 µM. 330,000 tested, 0.11% active. AID 463141, 2010;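 active means activation above the mean of all tested compounds plus 3 SD, cut at about 21% in these data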;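 further: 0% = DMSO alone and 100% = DMSO wells spiked with extra 5 µM PC-3 D3A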
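Test system: Procaspase-3 D3A mutant; medium: Zinc-free HEPES/NaCl buffer with 0.01% Triton X-100 at pH 7.4; reagent: DEVD-pNA substrate; doses: one concentration, 8.5 µM nominal, 0.8% DMSO; times: 1 h preincubation plus 2 h reaction at 25 °C; signal: Epi-absorbance at 405 nm of released p-nitroaniline, 0 and 120 min; replicates: singlicate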
PC3 D3A act = procaspase-3 activators, counter-screen for dual procaspase-3/7 activator project, biochemical, absorbance, PC-3 D3A mutant, human; shares compounds with proCasp7 act; recombinant PC-3 D3A, Ac-DEVD-pNA absorbance 405 nm; aspartates 9, 28, 175 changed to alanine; 100% = enzyme control; activation, % at 8.5 µM; 290 tested, under 10 active;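 active means mean percent activation across triplicates above a set limit taken from the earlier primary procaspase-3 screen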;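 further: 0% = DMSO wells and 100% = DMSO wells with 5 µM added PC-3 D3A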
Procasp7 act = activation of procaspase-7 enzyme – biochemical, absorbance, human, dual procaspase-3/-7 activator project, confirmation | recombinant procaspase-7, Ac-DEVD-pNA absorbance 405 nm; D23A/D198A/D206A mutant that cannot self-cleave | AID 493115, 2011 | 290 tested, under 10 active | shares compounds with proCasp7 act | activation, % at 8.5 µM;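 active means mean activation above a set limit carried over from the earlier primary screen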;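 further: 0% = DMSO only and 100% = DMSO with added 5 µM PC-7 enzyme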
* = called active by the depositor; x = no result shown.

SMILES	EBNA-1 inh	Apaf-1 inh	proCasp7 act	ZTA DNA inh	GSTO1 counter	procasp3 activ	PC3 D3A act	Procasp7 act
COc1ccc(-c2cc3nc(-c4ccccc4)cc(N4CCCC(O)C4)n3n2)cc1 (configuration not stated)	10	-10	58*	-3	0	29*	-2	-5
Cc1cc2c(Nc3ccc(O)cc3)ncnc2s1	x	1	x	x	x	x	x	x
CC(=O)c1c(C)[nH]c(C(=O)CN2C(=O)NC3(CCCCC3)C2=O)c1C	x	-12	x	x	x	x	x	x
Cc1ccc2nc(-c3ccc(NC(=O)C(C)Sc4nncs4)cc3)sc2c1 (configuration not stated)	19	4	30*	-2	-19	3	2	-2
NC(=O)c1nsc(C(=O)N(c2ccccc2)C(C(=O)NCc2ccc(F)cc2)c2ccc(O)cc2)c1N (configuration not stated)	6	29	157*	-21	8	-76	-30	-36
O=C(NCCN1CCOCC1)C(=O)c1c[nH]c2ccccc12	7	1	30*	4	1	1	2	2
O=C(O)c1nn(Cc2ncc(-c3cccc(Cl)c3)o2)c(=O)c2ccccc12	-7	19	-8	-9	7	-7	x	x
COc1cc(-n2c(=O)c3ccccc3n(Cc3cccnc3)c2=O)cc(OC)c1OC	-2	1	27*	7	8	-7	2	1
COC(=O)c1cc(=O)n2c(sc3ccccc32)c1C#N	0	4	26*	11	-6	19	-29	-35
COC(=O)c1cccc(N(CC(=O)NC2CCCC2)C(=O)CCC(=O)Nc2cc(C)on2)c1	-2	-2	57*	2	-1	0	3	-1
Cc1ccccc1OCC(=O)Nc1ccc(N2CCOCC2)cc1N1CCOCC1	x	4	3	-15	x	-2	x	x
COc1ccccc1N(C)S(=O)(=O)c1ccc(C(=O)Nc2cccc(Br)c2)cc1	x	9	11	x	x	-6	x	x
COc1ccccc1N(C(=O)c1snc(C(N)=O)c1N)C(C(=O)NC1CCCCC1)c1cccc(OC)c1OC (configuration not stated)	-4	14	37*	-8	2	14	-21	-18
O=C1Nc2ccccc2O/C1=C\c1ccccc1Br	9	0	29*	2	-2	36*	-20	-23
Cc1ccccc1Cn1ccc(NC(=O)c2cc3nc(-c4ccco4)cc(C(F)(F)F)n3n2)n1	-9	20	48*	-2	3	10	-31	-36
CCN(CC)c1ccc(-c2c(C#N)c(N)nc(OC)c2C#N)cc1	-7	16	27*	0	-1	60*	-27	-35
O=C(NCc1ccccc1Cl)c1ccccc1CCc1ccccc1	-1	15	-10	-12	7	0	x	x
c1ccc(C2=NN(c3ccccc3)CC2)cc1	-7	0	39*	1	-4	36*	-30	-34
CCn1c(C)nc2cc(C(=O)N/N=C/c3ccccc3)ccc21	7	-2	-2	-7	1	3	x	x
Cn1c2ccccc2c(=O)c2cc(C#CC3(O)CCCCC3)ccc21	12	24	180*	0	9	41*	-30	-36
COc1ccc(-c2cc3nc(-c4ccccc4)cc(N4CCC(O)CC4)n3n2)cc1	1	26	32*	3	-13	-2	-1	-6
CN(Cc1ccccc1F)C(=O)CN1C(=O)NC2(CCc3ccccc32)C1=O (configuration not stated)	x	-3	x	x	x	x	x	x
c1ccc2c(-c3c[nH]c4ccccc34)c3ccccc3nc2c1	-4	15	33*	19	-3	16	-11	-10
CCOc1cc(-c2c(C#N)c(N)nc3c2CCc2ccccc2-3)ccc1O	-1	9	26*	3	-24	3	0	-5
COc1cccc(NC(=O)CCC(=O)N2CC(C)Oc3ccc(C)cc32)c1 (configuration not stated)	8	9	-5	11	-2	-3	x	x
SMILES	EBNA-1 inh	Apaf-1 inh	proCasp7 act	ZTA DNA inh	GSTO1 counter	procasp3 activ	PC3 D3A act	Procasp7 act
COc1ccc(C(=O)N/C(=C\c2cccc3ccccc23)C(=O)N2CCN(C)CC2)cc1	x	21	-7	-3	x	-6	x	x
Cc1ccc(CC(=O)OC(C)C(=O)NC2CCCCC2C)cc1C (configuration not stated)	x	10	-1	-8	x	12	x	x
COc1ccc(CNC(=O)C(c2ccc(C)o2)N(C(=O)c2snc(C(N)=O)c2N)c2ccccc2OC)cc1 (configuration not stated)	3	22	26*	6	-7	-105	-25	-24
COc1ccc(C=NNc2ccc(S(=O)(=O)Nc3ccccc3C(=O)O)cc2[N+](=O)[O-])c(OC)c1	x	7	-3	x	x	2	x	x
COc1cc(SC)ccc1C(=O)Nc1cccc(S(=O)(=O)NC2=NCCC2)c1	x	-3	-5	3	x	-9	x	x
CCOc1ccc(N2C(=O)CC(Cc3ccc(Br)cc3)C2=O)cc1 (configuration not stated)	0	9	81*	0	4	8	2	2
Cc1cc(C)c2c(N)c(C(=O)N/N=C/c3ccccc3)sc2n1	-11	3	32*	5	-9	35*	-28	-36
Cc1cccc(C2=NN(c3ccccc3)[C@H](CO)[C@H]2c2ccccc2)c1	x	28	35*	x	x	20	-31	-34
CC(C)CC(NS(=O)(=O)c1ccccc1)C(=O)O (configuration not stated)	-6	-10	-9	-2	4	13	x	x
O=[N+]([O-])c1cc(Cl)ccc1NCCNc1ncc(C(F)(F)F)cc1Cl	17	4	0	10	-3	-8	x	x
